Results as given in ChEMBL document CHEMBL4038284, “Synthesis of novel quinoline-based 4,5-dihydro-1H-pyrazoles as potential anticancer, antifungal, antibacterial and antiprotozoal agents” (Eur J Med Chem, 2017).
Converted amounts (≈) assume the structure as drawn.

Tests used:
Staphylococcus aureus [1] = assay: Antibacterial activity against vancomycin-intermediate Staphylococcus aureus after 24 hrs by resazurin dye based microdilution assay; assay type: functional
Method in brief: (§1)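 MIC taken as the lowest concentration giving visible inhibition and/or by resazurin (1 mg/mL). Gentamicin was the control. Run in duplicate, repeated at least three times.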

Trypanosoma cruzi = assay: Antitrypanosomal activity against Trypanosoma cruzi Tulahuen intracellular amastigote harboring LacZ infected in human U937 cells after 72 hrs by CPRG/Nonidet reagent based spectrophotometric method; assay type: functional, cell-based; details: U-937, 72 h
Method in brief: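 U-937 cells at 2.5 × 10^5 cells/mL in RPMI-1640 with 10% serum and 0.1 µg/mL PMA were infected with β-galactosidase-transfected Tulahuen epimastigotes at 5 parasites per cell. Infected cells were exposed to 50, 12.5, 3.125 and 0.78 µg/mL for 72 h. CPRG (100 uM) and 0.1% Nonidet P-40 were added for 3 h, read at 570 nm. EC50 by Probit. Triplicate, at least two experiments; benznidazole as reference.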

Staphylococcus aureus [2] = assay: Antibacterial activity against methicillin-resistant Staphylococcus aureus ATCC 43300 after 24 hrs by resazurin dye based microdilution assay; assay type: functional; details: ATCC 43300, 24 h
Method in brief: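 Broth microdilution in Mueller Hinton broth, inoculum 5 × 10^5 – 8 × 10^5. Compound stocks diluted in MHB with 5% DMSO and 0.1% Tween 80. Incubation 24 h at 35-37 °C. MIC is the lowest concentration with visible growth inhibition and/or by resazurin (1 mg/mL) read-out. Gentamicin as control. Run in duplicate, replicated at least three times.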

Cryptococcus neoformans [3] = assay: Growth inhibition of Cryptococcus neoformans ATCC 32264 at 31.25 ug/ml incubated for 48 hrs under dark condition by broth microdilution method relative to control; assay type: functional; details: ATCC 32264, 48 h, read-out: GI
Method in brief: (§2)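 CLSI M27-A3 broth microdilution in RPMI-1640, DMSO ≤1%. Inoculum 1-5 × 10^3 CFU/mL. Incubated 48 h at 30 °C, dark. % inhibition = 100 − (OD405 test − sterility control)/(OD405 growth control − sterility control), with growth and sterility control wells. Triplicate.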

Candida albicans [4] = assay: Growth inhibition of Candida albicans ATCC 10231 at 3.4 ug/ml incubated for 48 hrs under dark condition by broth microdilution method relative to control; assay type: functional; details: ATCC 10231, 48 h, read-out: GI
Cryptococcus neoformans [5] = assay: Growth inhibition of Cryptococcus neoformans ATCC 32264 at 15.62 ug/ml incubated for 48 hrs under dark condition by broth microdilution method relative to control; assay type: functional; details: ATCC 32264, 48 h, read-out: GI; method in brief: as §2
Cryptococcus neoformans [6] = assay: Growth inhibition of Cryptococcus neoformans ATCC 32264 at 7.8 ug/ml incubated for 48 hrs under dark condition by broth microdilution method relative to control; assay type: functional; details: ATCC 32264, 48 h, read-out: GI; method in brief: as §2
Cryptococcus neoformans [7] = assay: Growth inhibition of Cryptococcus neoformans ATCC 32264 at 250 ug/ml incubated for 48 hrs under dark condition by broth microdilution method relative to control; assay type: functional; details: ATCC 32264, 48 h, read-out: GI; method in brief: as §2
Candida albicans [8] = assay: Growth inhibition of Candida albicans ATCC 10231 at 250 ug/ml incubated for 48 hrs under dark condition by broth microdilution method relative to control; assay type: functional; details: ATCC 10231, 48 h, read-out: GI; method in brief: as §2
Leishmania panamensis = assay: Antileshmanial activity against EpiR/GFP fused Leishmania panamensis MHOM/CO/87/UA140 intracellular amastigotes infected in human […] cells after 72 hrs by flow cytometric method; assay type: functional, cell-based; details: MHOM/CO/87/UA140, 72 h
Method in brief: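 PMA-treated U-937 cells (3 × 10^5 cells/mL) infected with stationary-phase GFP L. panamensis promastigotes (15:1), 3 h at 34 °C, then washed. After 24 h, compounds added at 50, 12.5, 3.125 and 0.78 µg/mL for 72 h at 37 °C. EC50 by Probit; triplicate, two experiments.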

Candida albicans [9] = assay: Growth inhibition of Candida albicans ATCC 10231 at 62.5 ug/ml incubated for 48 hrs under dark condition by broth microdilution method relative to control; assay type: functional; details: ATCC 10231, 48 h, read-out: GI; method in brief: as §2
Staphylococcus aureus [10] = assay: Antibacterial activity against methicillin-sensitive Staphylococcus aureus ATCC 25923 after 24 hrs by resazurin dye based microdilution assay; assay type: functional; details: ATCC 25923, 24 h; method in brief: as §1
Pseudomonas aeruginosa = assay: Antibacterial activity against Pseudomonas aeruginosa ATCC 27853 after 24 hrs by resazurin dye based microdilution assay; assay type: functional; details: ATCC 27853, 24 h; method in brief: as §1
Candida albicans [11] = assay: Growth inhibition of Candida albicans ATCC 10231 at 125 ug/ml incubated for 48 hrs under dark condition by broth microdilution method relative to control; assay type: functional; details: ATCC 10231, 48 h, read-out: GI; method in brief: as §2
Candida albicans [12] = assay: Antifungal activity against Candida albicans ATCC 10231 incubated for 48 hrs under dark condition by broth microdilution method; assay type: functional; details: ATCC 10231, 48 h
Method in brief: (§3)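 CLSI M27-A3 broth microdilution in RPMI-1640, DMSO ≤1%, compounds at 250-0.98 µg/mL final. Inoculum 1-5 × 10^3 CFU/mL. Incubated 48 h at 30 °C in a moist dark chamber, read at OD405. MIC80 and MIC50 taken from % inhibition dose-response curves (mean ± SEM, triplicate). Amphotericin B was the positive control.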

Candida albicans [13] = assay: Growth inhibition of Candida albicans ATCC 10231 at 15.62 ug/ml incubated for 48 hrs under dark condition by broth microdilution method relative to control; assay type: functional; details: ATCC 10231, 48 h, read-out: GI; method in brief: as §2
Neisseria gonorrhoeae = assay: Antibacterial activity against beta lactamase positive Neisseria gonorrhoeae ATCC 31426 by oxidase test; assay type: functional
Method in brief: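 Agar dilution MIC on GC agar with 1% isovitalex containing increasing compound concentrations. Plates inoculated with about 1×10^4 CFU (5 µL). MIC is the lowest concentration that inhibited growth, with growth confirmed by oxidase test. Run in duplicate, repeated at least three times.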

Klebsiella pneumoniae [14] = assay: Antibacterial activity against carbapenemase positive Klebsiella pneumoniae BAA 1705 after 24 hrs by resazurin dye based microdilution assay; assay type: functional; details: BAA 1705, 24 h; method in brief: as §1
Escherichia coli = assay: Antibacterial activity against Escherichia coli ATCC 25922 after 24 hrs by resazurin dye based microdilution assay; assay type: functional; details: ATCC 25922, 24 h; method in brief: as §1
Klebsiella pneumoniae [15] = assay: Antibacterial activity against ESBL positive Klebsiella pneumoniae ATCC 700603 after 24 hrs by resazurin dye based microdilution assay; assay type: functional; details: Klebsiella pneumoniae, 700603, 24 h; method in brief: as §1
Cryptococcus neoformans [16] = assay: Antifungal activity against Cryptococcus neoformans ATCC 32264 incubated for 48 hrs under dark condition by broth microdilution method; assay type: functional; details: ATCC 32264, 48 h; method in brief: as §3
Candida albicans [17] = assay: Growth inhibition of Candida albicans ATCC 10231 at 7.8 ug/ml incubated for 48 hrs under dark condition by broth microdilution method relative to control; assay type: functional; details: ATCC 10231, 48 h, read-out: GI; method in brief: as §2
Cryptococcus neoformans [18] = assay: Growth inhibition of Cryptococcus neoformans ATCC 32264 at 3.4 ug/ml incubated for 48 hrs under dark condition by broth microdilution method relative to control; assay type: functional; details: ATCC 32264, 48 h, read-out: GI
Plasmodium falciparum = assay: Antiplasmodial activity against chloroquine-sensitive Plasmodium falciparum 3D7 assessed as reduction in parasitic LDH activity after 48 hrs by Malstat reagent based […] method; assay type: functional; details: 3D7, 48 h
Method in brief: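 Unsynchronized P. falciparum 3D7 at 0.5% parasitemia and 1% hematocrit in RPMI with 3% Albumax II. Exposed to 100, 25, 6.25 and 1.56 µg/mL for 48 h at 37 °C under 90% N2/5% CO2/5% O2. After three freeze-thaw cycles, LDH measured with Malstat and NBT/PES, 1 h in the dark, read at 650 nm. IC50 by Probit; triplicate, ≥2 experiments.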

Cryptococcus neoformans [19] = assay: Growth inhibition of Cryptococcus neoformans ATCC 32264 at 125 ug/ml incubated for 48 hrs under dark condition by broth microdilution method relative to control; assay type: functional; details: ATCC 32264, 48 h, read-out: GI; method in brief: as §2
U-937 = assay: Cytotoxicity against human U937 cells after 72 hrs by MTT assay; assay type: cell-based; details: u-937, 72 h
Method in brief: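 Exponentially growing U-937 at 1 × 10^5 cells/mL in RPMI-1640 with 10% FBS were exposed to 200, 50, 12.5 and 3.125 µg/mL for 72 h at 37 °C, 5% CO2. MTT for 3 h, stopped with isopropanol/SDS, formazan read at 570 nm, blank-corrected. LC50 by Probit from % viability against untreated cells. Triplicate, at least two independent experiments.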

Cryptococcus neoformans [20] = assay: Growth inhibition of Cryptococcus neoformans ATCC 32264 at 62.5 ug/ml incubated for 48 hrs under dark condition by broth microdilution method relative to control; assay type: functional; details: ATCC 32264, 48 h, read-out: GI; method in brief: as §2
Candida albicans [21] = assay: Growth inhibition of Candida albicans ATCC 10231 at 31.25 ug/ml incubated for 48 hrs under dark condition by broth microdilution method relative to control; assay type: functional; details: ATCC 10231, 48 h, read-out: GI; method in brief: as §2

Question: For Cc1ccc(C2=NN(c3ccccc3)C(c3cccc(Nc4ccnc5cc(Cl)ccc45)c3)C2)cc1 (stereo not given), which MIC (Staphylococcus aureus [1]) is on record?
Answer: > 1000 µg/mL

Question: And the EC50 (Trypanosoma cruzi)?
Answer: 1.09 µg/mL (≈ 2.23 µM)

Question: And the MIC (Staphylococcus aureus [2])?
Answer: > 1000 µg/mL

Question: What about the inhibition of growth at 31.25 µg/mL (Cryptococcus neoformans [3]) of the same compound?
Answer: 1.72%

Question: And the inhibition of growth at 3.4 µg/mL (Candida albicans [4])?
Answer: 2.29%

Question: And the inhibition of growth at 15.62 µg/mL (Cryptococcus neoformans [5])?
Answer: 0.86%

Question: And the inhibition of growth at 7.8 µg/mL (Cryptococcus neoformans [6])?
Answer: 0%

Question: What about the inhibition of growth at 250 µg/mL (Cryptococcus neoformans [7]) of the same compound?
Answer: 31.5%

Question: And the inhibition of growth at 250 µg/mL (Candida albicans [8])?
Answer: 28.3%

Question: And the EC50 (Leishmania panamensis)?
Answer: 1.83 µg/mL (≈ 3.74 µM)

Question: And the inhibition of growth at 62.5 µg/mL (Candida albicans [9])?
Answer: 13.1%

Question: What about the MIC (Staphylococcus aureus [10]) of the same compound?
Answer: > 1000 µg/mL

Question: And the MIC (Pseudomonas aeruginosa)?
Answer: > 1000 µg/mL

Question: What about the inhibition of growth at 125 µg/mL (Candida albicans [11]) of the same compound?
Answer: 22.9%

Question: What about the MIC50 (Candida albicans [12]) of the same compound?
Answer: ≥ 250 µg/mL

Question: And the MIC80 (Candida albicans [12])?
Answer: ≥ 250 µg/mL

Question: What about the inhibition of growth at 15.62 µg/mL (Candida albicans [13]) of the same compound?
Answer: 7.89%

Question: And the MIC (Neisseria gonorrhoeae)?
Answer: > 1000 µg/mL

Question: What about the MIC (Klebsiella pneumoniae [14]) of the same compound?
Answer: > 1000 µg/mL

Question: And the MIC (Escherichia coli)?
Answer: > 1000 µg/mL

Question: And the MIC (Klebsiella pneumoniae [15])?
Answer: > 1000 µg/mL

Question: And the MIC50 (Cryptococcus neoformans [16])?
Answer: ≥ 250 µg/mL

Question: And the MIC80 (Cryptococcus neoformans [16])?
Answer: ≥ 250 µg/mL

Question: And the inhibition of growth at 7.8 µg/mL (Candida albicans [17])?
Answer: 2.53%

Question: And the inhibition of growth at 3.4 µg/mL (Cryptococcus neoformans [18])?
Answer: 0%

Question: And the EC50 (Plasmodium falciparum)?
Answer: 13.5 µg/mL (≈ 27.7 µM)

Question: And the inhibition of growth at 125 µg/mL (Cryptococcus neoformans [19])?
Answer: 7.45%

Question: And the LC50 (U-937)?
Answer: 1.4 µg/mL (≈ 2.86 µM)

Question: What about the inhibition of growth at 62.5 µg/mL (Cryptococcus neoformans [20]) of the same compound?
Answer: 4.01%

Question: What about the inhibition of growth at 31.25 µg/mL (Candida albicans [21]) of the same compound?
Answer: 12%
